From ChEMBL document CHEMBL1671864, “First assessment in humans of the safety, tolerability, pharmacokinetics, and ex vivo pharmacodynamic antimalarial activity of the new artemisinin derivative artemisone” (Antimicrob Agents Chemother, 2008) come the findings set out here.

Converted amounts (≈) assume the structure as drawn.

Series [1] relates to Plasma. Briefly: Half-life in healthy human plasma assessed as metabolite BAY 78-1789 half-life at 80 mg, po administered as single ascending doses during 10 hrs overnight fasting state. The class given is ADME, organism-based. The following applies: in vivo. The method in brief:
(§1)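 Healthy Caucasian male volunteers, single oral dose with 240 ml water after a 10-h overnight fast. Heparinised venous blood was drawn predose and at 0.25–14 h. Plasma was stored frozen. Parent drug and metabolites M1–M3 were measured by LC/MS-MS (MRM, deuterated internal standard). Noncompartmental analysis gave Cmax observed, t1/2 = 0.693/kel (terminal regression) and MRT = AUMC/AUC. Values are geometric means.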

The subject of series [2] is Plasma. Put plainly: Ratio of AUC (0 to infinity) for metabolite BAY 78-1789 to AUC (0 to infinity) for compound in healthy human plasma at 80 mg, po administered as single dose for 3 days measured after 1 day. The class given is ADME, organism-based. The following applies: in vivo, 24 h. Summed up:
(§2)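 Healthy Caucasian men (8 active, 4 placebo per dose) dosed with tablets daily for 3 days after 10-h fast. Plasma sampled 0.25–14 h after first and last doses. Parent and metabolites M1–M3 measured by LC/MS-MS (200 µl plasma). Metabolic ratio is metabolite AUC0-∞ divided by parent AUC0-∞ (log-linear trapezoidal, extrapolated by last concentration/kel). First vs third dose compared by paired t test.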

In series [3] the test system is Plasma. Briefly: Cmax in healthy human plasma assessed as metabolite BAY 78-1789 Cmax at 40 mg, po administered as two 20 mg immediate release tablets daily for 3 days during 10 hrs overnight fasting state measured after 1 day. The class given is ADME, organism-based. Particulars: in vivo, 24 h. Set-up: dose 40 mg, route oral. Summed up:
(§3)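 Healthy Caucasian males took tablets once daily for 3 days with 240 ml water after a 10-h fast. Heparinised blood was drawn predose and at 0.25–14 h after the first and last doses. Plasma parent drug and metabolites M1–M3 were measured by LC/MS-MS (MRM, deuterated internal standard). Noncompartmental analysis gave Cmax observed, t1/2 = 0.693/kel and MRT = AUMC/AUC. Values are geometric means.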

The test system of series [4] is Plasma. Put plainly: Tmax in healthy human plasma assessed as metabolite BAY 78-1789 Tmax at 80 mg, po administered as four 20 mg immediate release tablets daily for 3 days during 10 hrs overnight fasting state measured after 3 day. The class given is ADME, organism-based. Particulars: in vivo, 72 h. Summed up: (§4)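 Healthy Caucasian men (8 active, 4 placebo per dose) dosed with tablets daily for 3 days after 10-h fast. Lithium-heparin plasma sampled predose and 0.25–14 h after day-1 and day-3 doses, stored frozen. Parent and M1–M3 quantified by LC/MS-MS in positive-ion MRM. Tmax taken directly from observed individual data.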

Series [5] deals with Plasma. Put plainly: Ratio of AUC (0 to infinity) for metabolite BAY 78-1789 to AUC (0 to infinity) for compound in healthy human plasma at 40 mg, po administered as single dose for 3 days measured after 1 day. The class given is ADME, organism-based. Particulars: in vivo, 24 h. The method in brief: as §2
In series [6] the test system is Plasma. Briefly: Half life in healthy human plasma assessed as metabolite BAY 78-1789 Half life at 40 mg, po administered as two 20 mg immediate release tablets daily for 3 days during 10 hrs overnight fasting state measured after 3 day. The class given is ADME, organism-based. Particulars: in vivo, 72 h. The method in brief:
as §3

The test system of series [7] is Plasma. Put plainly: Cmax in healthy human plasma assessed as metabolite BAY 78-1789 Cmax at 80 mg, po administered as four 20 mg immediate release tablets daily for 3 days during 10 hrs overnight fasting state measured after 3 day. The following applies: in vivo, 72 h. The class given is ADME, organism-based. Further details: dose 80 mg, route oral. The method in brief:
as §3

The subject of series [8] is Plasma. Briefly: AUC in healthy human plasma assessed as metabolite BAY 78-1789 AUC at 80 mg, po administered as four 20 mg immediate release tablets daily for 3 days during 10 hrs overnight fasting state measured after 1 day. Set-up: dose 80 mg, time < 10 hr, route oral. The class given is ADME, organism-based. Particulars: in vivo. The method in brief: (§5)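 Healthy Caucasian male volunteers took 40 mg (two 20-mg IR tablets) or 80 mg (four tablets) orally once daily for 3 days, with 240 ml water after a 10-h fast. Plasma was sampled predose to 14 h after the first and last doses. M1/M2/M3 were quantified by LC/MS-MS MRM against a D4-labelled internal standard. Cmax was read from observed data and AUC by log-linear trapezoidal rule, noncompartmental, geometric means.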

For series [9], the system named is Plasma. Put plainly: Cmax in healthy human plasma assessed as metabolite BAY 78-1789 Cmax at 80 mg, po administered as four 20 mg immediate release tablets daily for 3 days during 10 hrs overnight fasting state measured after 1 day. The class given is ADME, organism-based. Set-up: dose 80 mg, route oral. The following applies: in vivo, 24 h. Summed up:
as §3

The test system of series [10] is Plasma. Put plainly: Cmax in healthy human plasma assessed as metabolite BAY 78-1789 Cmax at 80 mg, po administered as single ascending doses during 10 hrs overnight fasting state. The class given is ADME, organism-based. Set-up: dose 80 mg, route oral. Particulars: in vivo. Summed up: as §1
The subject of series [11] is Plasma. Put plainly: Half life in healthy human plasma assessed as metabolite BAY 78-1789 Half life at 80 mg, po administered as four 20 mg immediate release tablets daily for 3 days during 10 hrs overnight fasting state measured after 3 day. The class given is ADME, organism-based. The following applies: in vivo, 72 h. Summed up: as §3
Series [12] relates to Plasma. Put plainly: Tmax in healthy human plasma assessed as metabolite BAY 78-1789 Tmax at 40 mg, po administered as two 20 mg immediate release tablets daily for 3 days during 10 hrs overnight fasting state measured after 3 day. The class given is ADME, organism-based. Particulars: in vivo, 72 h. Summed up:
as §4

The subject of series [13] is Plasma. Briefly: Ratio of AUC (0 to infinity) for metabolite BAY 78-1789 to AUC (0 to infinity) for compound in healthy human plasma at 40 mg, po administered as single dose for 3 days measured after 3 days. The class given is ADME, organism-based. Particulars: in vivo, 72 h. The method in brief:
as §2

The test system of series [14] is Plasma. Briefly: AUC (0 to infinity) in healthy human plasma assessed as metabolite BAY 78-1789 AUC (0 to infinity) at 80 mg, po administered as single ascending doses during 10 hrs overnight fasting state. The class given is ADME, organism-based. Set-up: dose 80 mg, time infinity, route oral. Particulars: in vivo. The method in brief:
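Healthy Caucasian male volunteers, single oral dose of 80 mg as four 20-mg immediate-release tablets, taken with 240 ml water after a 10-h overnight fast. Lithium-heparin venous blood was drawn predose and at 0.25–14 h, and plasma was stored frozen. Metabolites M1/M2/M3 were measured by LC/MS-MS (positive-ion MRM, deuterated internal standard). Noncompartmental analysis, AUC by log-linear trapezoidal rule extrapolated to infinity (Clast/kel), geometric means.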

Series [15] relates to Plasma. Briefly: AUC in healthy human plasma assessed as metabolite BAY 78-1789 AUC at 80 mg, po administered as four 20 mg immediate release tablets daily for 3 days during 10 hrs overnight fasting state measured after 3 day. The class given is ADME, organism-based. Set-up: dose 80 mg, time < 10 hr, route oral. The following applies: in vivo. The method in brief:
as §5

The next series deals with Plasmodium falciparum. Put plainly: Antimalarial activity against Plasmodium falciparum K1 in human plasma assessed as inhibition of hypoxanthine uptake by intraerythrocytic malaria parasites by hypoxanthine incorporation assay. The class given is functional, organism-based. Summed up:
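K1 or TM90-C2A parasites were sorbitol-synchronized and cultured in RPMI 1640. Drug was diluted in drug-free human serum (0.04–40 ng/ml) or subject plasma was diluted twofold (8–8,192). Parasites were added at 2% hematocrit, 1% parasitemia (>95% rings), and [3H]hypoxanthine uptake was measured over 48 h. IC50 or ID50 came from concentration or dilution-response curves. Equivalent concentration = ID50 × IC50.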

The test system of series [16] is Plasma. Briefly: Half life in healthy human plasma assessed as metabolite BAY 78-1789 Half life at 40 mg, po administered as two 20 mg immediate release tablets daily for 3 days during 10 hrs overnight fasting state measured after 1 day. The class given is ADME, organism-based. Particulars: in vivo, 24 h. Summed up:
as §3

Series [17] concerns Plasma. Briefly: Tmax in healthy human plasma assessed as metabolite BAY 78-1789 Tmax at 40 mg, po administered as two 20 mg immediate release tablets daily for 3 days during 10 hrs overnight fasting state measured after 1 day. The class given is ADME, organism-based. Particulars: in vivo, 24 h. Summed up:
as §4

In series [18] the test system is Plasma. Briefly: AUC in healthy human plasma assessed as metabolite BAY 78-1789 AUC at 40 mg, po administered as two 20 mg immediate release tablets daily for 3 days during 10 hrs overnight fasting state measured after 3 day. The class given is ADME, organism-based. Further details: time < 10 hr, dose 40 mg, route oral. Particulars: in vivo. Summed up:
as §5

Series [19] has as its system Plasma. Put plainly: AUC in healthy human plasma assessed as metabolite BAY 78-1789 AUC at 40 mg, po administered as two 20 mg immediate release tablets daily for 3 days during 10 hrs overnight fasting state measured after 1 day. The class given is ADME, organism-based. Set-up: time < 10 hr, dose 40 mg, route oral. Particulars: in vivo. Summed up:
as §5

Series [20] relates to Plasma. Put plainly: Cmax in healthy human plasma assessed as metabolite BAY 78-1789 Cmax at 40 mg, po administered as two 20 mg immediate release tablets daily for 3 days during 10 hrs overnight fasting state measured after 3 day. The class given is ADME, organism-based. Set-up: dose 40 mg, route oral. Particulars: in vivo, 72 h. Summed up: as §3
Series [21] relates to Plasma. Put plainly: Half life in healthy human plasma assessed as metabolite BAY 78-1789 Half life at 80 mg, po administered as four 20 mg immediate release tablets daily for 3 days during 10 hrs overnight fasting state measured after 1 day. Particulars: in vivo. The class given is ADME, organism-based. Summed up:
as §3

The subject of series [22] is Plasma. Briefly: Tmax in healthy human plasma assessed as metabolite BAY 78-1789 Tmax at 80 mg, po administered as four 20 mg immediate release tablets daily for 3 days during 10 hrs overnight fasting state measured after 1 day. The class given is ADME, organism-based. Particulars: in vivo, 24 h. The method in brief:
as §4

Series [23] has as its system Plasma. Briefly: Ratio of AUC (0 to infinity) for metabolite BAY 78-1789 to AUC (0 to infinity) for compound in healthy human plasma at 80 mg, po administered as single dose for 3 days measured after 3 days. The class given is ADME, organism-based. Particulars: in vivo, 72 h. The method in brief:
as §2

`C[C@@H]1[C@H](O)C[C@H]2[C@@H](C)[C@H](N3CCS(=O)(=O)CC3)O[C@@H]3O[C@]4(C)CC[C@@H]1[C@]32OO4`: the t1/2 was 1.59 h with Plasma [1]; 1.69 h with Plasma [6]; 1.86 h in the series with Plasma [11]; 1.52 h in the series on Plasma [16]; 1.83 h with Plasma [21]. The Ratio in the series on Plasma [2] is reported as 0.65; with Plasma [5], 0.54; in the series with Plasma [13] it was 0.47; with Plasma [23], 0.52. In addition, the Cmax (in general, the maximum level reached in the sampled fluid or tissue) worked out at 27.8 ng/mL with Plasma [3]; 38.2 ng/mL in the series on Plasma [7]; 51.9 ng/mL with Plasma [9]; 74.3 ng/mL in the series on Plasma [10]; 22.5 ng/mL in the series on Plasma [20]. For the same compound, the time to peak (Tmax) (in general, the time at which the peak concentration occurs) in the series on Plasma [4] is 2.5 h; with Plasma [12] it was 2.5 h; in the series with Plasma [17], 2 h; in the series on Plasma [22], 2 h. Also, the AUC (commonly concentration integrated over time) with Plasma [8] was found to be 213.1 ng·h/mL; in the series with Plasma [14], 294.8 ng·h/mL; in the series on Plasma [15], 165.1 ng·h/mL; with Plasma [18], 84.9 ng·h/mL; with Plasma [19], 95.9 ng·h/mL. Besides, the half-maximal inhibitory concentration (IC50) (in general, the concentration that inhibits the measured activity by half) in the series on Plasmodium falciparum is 2.3 ng/mL (≈ 5.51 nM).
